# DSG3 Ab inh = inhibitors of pemphigus antibody binding to human desmoglein-3; binding (percent of control), % at 10 µM; DSG3-coupled beads, scFv-anti-DSG3-GFP binding, flow cytometry; active compounds read low; P32926; hit rate 0.48% among 310,000;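 active means binding more than 3 SD below its plate's average and above zero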;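 further: hits lower antibody fragment binding to DSG3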
# Rce1 inh = blocks yeast Ras-converting enzyme; Q03530; yeast membranes, quenched prenylated peptide cleavage fluorescence; calls only; hit rate 0.27% among 290,000; AID 2563;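 active means fall in fluorescence gain of 50% or more versus controls, with final raw signal at or below 3038400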
# Target sequence (Q03530 whole entry, looked up): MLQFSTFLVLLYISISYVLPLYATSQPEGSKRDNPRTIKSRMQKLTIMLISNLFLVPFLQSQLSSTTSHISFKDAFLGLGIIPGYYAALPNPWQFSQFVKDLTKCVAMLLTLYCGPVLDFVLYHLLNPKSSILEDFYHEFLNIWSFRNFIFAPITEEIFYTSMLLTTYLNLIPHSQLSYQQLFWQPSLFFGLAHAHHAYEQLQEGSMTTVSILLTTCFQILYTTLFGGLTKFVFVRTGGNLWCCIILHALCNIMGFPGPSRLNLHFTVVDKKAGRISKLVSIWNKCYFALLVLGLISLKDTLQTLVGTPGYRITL
# HCV core dimer = HCV core protein dimerization inhibition; TR-FRET GST/Flag-core106 dimerization, 1536-well; inhibition, % at 5 µM; hit rate 0.33% among 300,000;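 active means inhibition above the mean of all tested compounds plus 3 SD, set per screening campaign, cut at about 45% in these data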
#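 Assay system – GST-tagged and Flag-tagged HCV core protein residues 1-106 · Quantity – core106 proteins, GST 13.5 nM and Flag 17 nM · Benchmarks – unlabelled core106 and no-GST-core106 wells · Read-out basis – percent inhibition of core106 dimerization signal · Detection – time-resolved FRET, ex 340 nm, em 617 and 671 nm · Schedule – 4 h at 22.5 °C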
# TbMetRS inhib = Trypanosoma brucei MetRS inhibition; purified T. brucei MetRS, ATP depletion, Kinase-Glo luminescence; inhibition, % at 11.9 µM; hit rate 0.4% among 360,000; AID 624268;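 active means inhibition above a per-plate cutoff of the control wells' mean inhibition plus 3 SD, cut at about 5.5% in these data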
#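 System: purified T. brucei MetRS enzyme / Detection: Kinase-Glo luciferase luminescence reporting remaining unconsumed ATP / Medium: HEPES buffer with MgCl2, KCl, DTT, spermine, BSA, pyrophosphatase / Replication: singlicate, one well per compound / Evaluation: percent inhibition relative to median high and low control wells / Schedule: 2 h aminoacylation at 25 °C after 15 min preincubation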
# NadD block = blocks S. aureus nicotinate mononucleotide adenylyltransferase; inhibition, % at 20 µM; purified NadD enzyme, colorimetric absorbance read-out; hit rate 0.78% among 360,000; in the data active means inhibition above about 26%
# Hits are given with their value; . = inactive; ? = inconclusive; / = no result given; + = active, no number. In the library only some 1.9% were active in any assay of this set; here they are far more common.
SMILES,DSG3 Ab inh,Rce1 inh,HCV core dimer,TbMetRS inhib,NadD block
O=C(c1ccc(OCc2cn3ccccc3n2)cc1)N1CCN(S(=O)(=O)c2ccccc2F)CC1,.,/,/,.,.
NC(=O)c1ccsc1NC(=O)COC(=O)c1ccc(Cl)nc1,59,.,.,.,.
O=C(N=Nc1c(O)[nH]c2ccc(Br)cc12)c1cc(-c2cccc3ccccc23)n[nH]1,.,.,.,.,39
CCCNC(=O)CN(c1ccc(F)c(Cl)c1)S(C)(=O)=O,.,.,.,.,.
Cc1[nH]c2ccccc2c1/C=N/NC(=O)c1cccc([N+](=O)[O-])c1,60,.,.,.,.
CCNc1ccc2noc3c2c1C(=O)c1ccccc1-3,30,.,.,.,.
CN(C(=O)C1CC1)C1CCS(=O)(=O)C1 (configuration not stated),84,.,.,.,.
CC(=O)c1ccc(OC(=O)C(CCS(C)(=O)=O)N2C(=O)c3ccccc3C2=O)cc1 (configuration not stated),.,/,.,.,.
COc1ccc(-c2cn3cccnc3n2)cc1NC(=O)c1ccc(Br)o1,.,.,.,.,.
O=C(Nc1ccc2c(c1)OCCO2)C(C1CC1)N1CCN(c2ccc(F)cc2)CC1 (configuration not stated),/,/,/,.,.
CCCOc1ccc(C(=O)NNC(=S)NC(=O)c2cccs2)cc1,.,.,.,.,.
O=C1CCC(C(=O)N2CCCC(N3CCN(c4cccc(C(F)(F)F)c4)CC3)C2)=NN1 (configuration not stated),.,.,.,.,.
NC(=O)CSC1=Nc2ccccc2C2=NC(c3ccccc3)C(=O)N12 (configuration not stated),.,+,.,.,.
C/C(CCc1oc2c(Br)cc(Br)cc2c1-c1ccc(C)o1)=N\O,.,.,.,15,.
N#Cc1c(SCC(=O)Nc2nc3ccccc3s2)sc2c(O)cc(=O)[nH]c12,.,/,/,.,.
CCCOc1ccc(/C=C/C(=O)NC2CCCCC2)cc1,.,.,.,.,.
Cc1cccc(NC(=O)CN2C(=O)N/C(=C/c3cc(C)n(C(C)C)c3C)C2=O)c1,.,.,.,.,34
Cc1cc(C(=O)COC(=O)c2ccc3c(c2)NC(=O)CS3)c(C)n1CCc1ccc(Cl)cc1,.,.,48,.,.
Cc1ccc2c(c1)c(=O)c1c3n2CCN(C(=O)CCl)C3CC1 (configuration not stated),.,.,47,.,.
C#CCOCCOCCOCCNc1nc(N2CCN(C(=O)CCCCCCCCCCNC(=O)[C@@H](CCSC)n3cc(CCO)nn3)CC2)nc(N2CCN(C(=O)CCCCCCCCCCNC(=O)[C@H](CCCN=C(N)N)n3cc(C[C@@H](C)CC)nn3)CC2)n1,.,/,.,.,71
Cc1ccc(-c2cn3cccnc3n2)cc1NC(=O)c1ccc(Br)o1,81,.,.,.,.
Cc1ccc(CC(SCc2ccccc2)C(=O)O)cc1C (configuration not stated),.,.,.,.,.
COc1cc(-c2c(C#N)c(N)nc3c2c(C)nn3-c2ccc(C)c(C)c2)cc(OC)c1OC,.,+,.,.,.
CNC(=S)N/N=C/c1c(C)nn(-c2cccc(Cl)c2)c1Cl,27,.,.,.,.
CCCCC(=O)Nc1ccc(C(=O)NCCc2ccccc2)cc1,.,.,.,.,.
SMILES,DSG3 Ab inh,Rce1 inh,HCV core dimer,TbMetRS inhib,NadD block
c1ccc(OCc2nnc3n2CCCCC3)cc1,.,.,.,.,.
CC(=O)N1CCc2cc(S(=O)(=O)Nc3ccc(C)cc3C)ccc21,.,.,.,.,.
Cc1cc2ccccc2n1CCNC(=O)c1ccccc1,?,.,.,.,.
CC(C)=CCc1c(O)ccc2c1OC(c1ccc(O)c(O)c1)CC2=O (configuration not stated),/,.,.,.,.
COc1cc(/C=C/C(=O)O)ccc1O,.,.,.,.,.
Cc1ccc(S(=O)(=O)N2[C@@H](c3ccc(C(C)(C)C)cc3)C(C(=O)O)=CC[C@H]2c2ccc3c(c2)OCO3)cc1,.,/,/,.,.
CC(C)(C)n1nc2c(c1NC(=O)COc1ccc(Cl)cc1)CSC2,.,.,.,.,46
O=C1NC(=S)NC1=Cc1ccc2c(c1)CCC2,.,/,/,.,.
O=C(Nc1cccc(Cl)c1)C1=CC=CN2CCS(=O)(=O)N=C12,.,/,/,.,.
COc1ccc(-c2nn(-c3ccccc3)cc2/C=C(/C#N)C(N)=O)cc1[N+](=O)[O-],.,.,47,.,.
Cc1ccc(S(=O)(=O)N2CCN(CC(=O)NC(C)c3ccccc3)CC2)cc1 (configuration not stated),.,/,/,.,.
CCCCOc1ccc(-c2cc(C(F)(F)F)c(C#N)c(SCC(=O)O)n2)cc1,.,+,.,.,.
NC(=O)c1ccc(NC(=O)COC(=O)c2ccc(Cl)nc2)cc1,.,/,/,.,.
S=C(Nc1ccc(Oc2ccccc2)cc1)NC1CCCCCC1,.,.,.,.,.
O=c1[nH]c(=O)c2nc(-c3ccc(Cl)cc3)cnc2[nH]1,.,.,.,.,.
N#Cc1c(-c2ccc(F)cc2)cc(-c2ccccc2)nc1SCC(=O)NCC(=O)O,63,.,.,.,.
C=CCNCCCCOc1ccc(Br)cc1C,.,.,.,.,.
CNc1ccc(Br)cc(C(=O)/C=C/c2cccc(OC)c2)c1=O,.,.,.,.,.
COc1ccc(-c2nn(-c3ccccc3)cc2/C=C(\C#N)C(N)=O)cc1[N+](=O)[O-],.,.,54,.,.
Cc1cc(C(=O)CN2C(=O)NC3(CCC(C)CC3)C2=O)c(C)n1C (configuration not stated),/,.,.,.,.
CCOc1ccc(/C(O)=C2/C(=O)C(=O)N(c3cc(C)on3)C2c2ccc(C(=O)OC)cc2)cc1 (configuration not stated),-31,.,.,.,.
CCCCCCSc1cc(-c2nc3cc(C)ccn3c2NCCCC)ccc1OC,.,+,.,.,.
Cc1ccc(-n2c(C)cc(-c3csc(N)n3)c2C)cc1,.,.,.,.,30
COC(=O)c1ccc(NS(=O)(=O)c2ccc3c(c2)oc(=O)n3C)cc1,92,.,.,.,.
N#Cc1ccc(Oc2ccc(-c3nc4ccccc4nc3-c3ccccc3)cc2)cc1C#N,.,.,.,.,.
SMILES,DSG3 Ab inh,Rce1 inh,HCV core dimer,TbMetRS inhib,NadD block
O=C(N=Nc1c(O)[nH]c2ccccc12)c1cccs1,.,.,.,.,.
Cc1nc2sc(C(c3ccco3)N3CCc4ccccc4C3)c(O)n2n1 (configuration not stated),.,.,.,.,.
CCc1cc2c(=O)c(-c3cnn(-c4ccccc4)c3)c(C)oc2cc1OCC(=O)Nc1cccc(C)c1,.,.,.,.,.
NC(=O)COC(=O)c1c2c(nc3ccccc13)CCC2,.,.,.,.,.
CCCCN1Cc2ccccc2Oc2cc(Br)ccc2S1(=O)=O,.,/,/,.,.
CNS(=O)(=O)c1cccc(C(=O)OCC(=O)NC2CCCC(C)C2C)c1 (configuration not stated),.,/,/,.,.
CCOC(=O)c1nnn2c1nc(N1CCOCC1)c1ccccc12,.,+,.,.,.
CC(=O)C(C)Oc1ccc2c3c(c(=O)oc2c1)CCCC3 (configuration not stated),.,+,.,.,.
COc1cccc(-c2nc(CS(=O)(=O)CC(=O)NC3CCCC3)c(C)o2)c1,/,.,.,.,.
c1ccc(COc2ccc(CNCc3cccnc3)cc2)cc1,.,.,.,.,.
